In ChEMBL document CHEMBL1817562, “Docking and SAR studies of D- and L-isofagomine isomers as human β-glucocerebrosidase inhibitors” (Bioorg Med Chem, 2011) one finds inhibition, IC50 and Ki data, which are given here for four molecules.

The structures appear in SMILES notation.

Assay [1] concerns the target Sucrase-isomaltase, intestinal (Rattus norvegicus) (UniProt P23739). To be noted: 1000 uM.
The target in assay [2] is Lactase/phlorizin hydrolase (Rattus norvegicus, UniProt Q02401). As to the kind of experiment: Inhibition of rat intestinal lactase assessed as production of p-nitrophenol by spectrophotometry.
The target in assay [3] is T1, Tissue alpha-L-fucosidase (Bos taurus, UniProt Q2KIM0).
T1 sequence (Q2KIM0 whole entry): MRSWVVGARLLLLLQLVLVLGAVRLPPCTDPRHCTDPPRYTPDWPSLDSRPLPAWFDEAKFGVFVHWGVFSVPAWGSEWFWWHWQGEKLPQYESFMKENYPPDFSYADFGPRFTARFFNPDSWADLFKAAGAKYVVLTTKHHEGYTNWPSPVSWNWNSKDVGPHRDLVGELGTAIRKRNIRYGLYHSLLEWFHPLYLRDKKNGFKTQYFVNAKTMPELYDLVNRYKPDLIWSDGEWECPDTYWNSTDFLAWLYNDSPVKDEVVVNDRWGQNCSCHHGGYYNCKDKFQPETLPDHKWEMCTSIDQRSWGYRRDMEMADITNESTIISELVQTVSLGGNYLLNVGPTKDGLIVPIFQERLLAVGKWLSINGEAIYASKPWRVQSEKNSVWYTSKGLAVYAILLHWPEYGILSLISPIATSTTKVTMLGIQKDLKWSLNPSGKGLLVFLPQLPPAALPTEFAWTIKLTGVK
As to the kind of experiment: Inhibition of bovine epididymis alpha-L-fucosidase assessed as production of p-nitrophenol by spectrophotometry. The essentials: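 Commercial enzymes were assayed at their own optimum pH: bovine epididymis α-L-fucosidase pH 5.5, bovine liver β-galactosidase pH 6.8, coffee bean α-galactosidase pH 6.5. Reactions contained 2 mM of the matching p-nitrophenyl glycoside plus enzyme. They were stopped with 400 mM Na2CO3, and released p-nitrophenol was read at 400 nm.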

Assay [4] deals with T2, Glucosylceramidase (Bos taurus) (UniProt Q2KHZ8).
T2 sequence (whole entry): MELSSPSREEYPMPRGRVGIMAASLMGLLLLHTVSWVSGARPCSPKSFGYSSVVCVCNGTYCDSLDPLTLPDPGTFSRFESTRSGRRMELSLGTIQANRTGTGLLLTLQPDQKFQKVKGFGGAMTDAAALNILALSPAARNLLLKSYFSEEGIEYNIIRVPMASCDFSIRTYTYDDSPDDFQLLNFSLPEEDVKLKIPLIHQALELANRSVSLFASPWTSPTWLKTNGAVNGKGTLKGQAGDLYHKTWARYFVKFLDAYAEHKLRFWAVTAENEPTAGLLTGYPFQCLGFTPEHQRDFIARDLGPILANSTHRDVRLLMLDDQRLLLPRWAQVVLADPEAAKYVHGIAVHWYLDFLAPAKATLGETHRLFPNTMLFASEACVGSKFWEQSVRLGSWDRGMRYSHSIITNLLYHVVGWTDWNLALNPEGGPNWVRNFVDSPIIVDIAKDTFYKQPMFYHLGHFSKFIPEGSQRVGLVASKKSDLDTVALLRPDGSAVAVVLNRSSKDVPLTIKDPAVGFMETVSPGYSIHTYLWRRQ
As to the kind of experiment: Inhibition of bovine liver beta-glucosidase assessed as production of p-nitrophenol using p-nitrophenyl glycoside as substrate at 1000 uM by spectrophotometry.

For another assay, the system named is Penicillium decumbens. As to the kind of experiment: Inhibition of Penicillium decumbens alpha-L-rhamnosidase assessed as production of p-nitrophenol at 1000 uM by spectrophotometry. The essentials:
(§1)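 p-Nitrophenyl glycoside matched to each enzyme, 2 mM, with enzyme at that enzyme's optimum pH: Penicillium decumbens α-L-rhamnosidase pH 4.0, bovine liver β-galactosidase pH 6.8, coffee bean α-galactosidase pH 6.5, jack bean α-mannosidase pH 4.5, snail β-mannosidase pH 4.5. Stopped with 400 mM Na2CO3; released p-nitrophenol read at 400 nm.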

For assay [5], the target named is T3, Sucrase-isomaltase, intestinal (Rattus norvegicus, UniProt P23739). As to the kind of experiment: Inhibition of rat intestinal sucrase assessed as release of D-glucose at by spectrophotometry.
The subject of a further assay is Helix pomatia. As to the kind of experiment: Inhibition of snail beta-mannosidase assessed as production of p-nitrophenol at 1000 uM by spectrophotometry. The essentials:
as §1

A further assay relates to Prunus dulcis. To be noted: 1000 uM.
For a further assay, the system named is Canavalia ensiformis. As to the kind of experiment: Inhibition of jack beans alpha-mannosidase assessed as production of p-nitrophenol at 1000 uM by spectrophotometry. An outline of the steps: as §1
The nature of assay [6]: Inhibition of rat intestinal maltase assessed as production of D-glucose using maltose as substrate after 10 to 30 mins by spectrophotometry. An outline of the steps: (§2)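 Enzymes were rice α-glucosidase at pH 5.0 and rat small-intestine brush border membranes (Kessler method) at pH 5.8. Each reaction contained 25 mM maltose and enzyme and was incubated 10–30 min at 37 °C. Reactions were stopped by heating at 100 °C for 3 min, then centrifuged. Released D-glucose was measured with a glucose test reagent by absorbance at 505 nm.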

Assay [7] addresses T4, Lysosomal acid glucosylceramidase (Homo sapiens) (UniProt P04062).
T4 sequence (whole entry): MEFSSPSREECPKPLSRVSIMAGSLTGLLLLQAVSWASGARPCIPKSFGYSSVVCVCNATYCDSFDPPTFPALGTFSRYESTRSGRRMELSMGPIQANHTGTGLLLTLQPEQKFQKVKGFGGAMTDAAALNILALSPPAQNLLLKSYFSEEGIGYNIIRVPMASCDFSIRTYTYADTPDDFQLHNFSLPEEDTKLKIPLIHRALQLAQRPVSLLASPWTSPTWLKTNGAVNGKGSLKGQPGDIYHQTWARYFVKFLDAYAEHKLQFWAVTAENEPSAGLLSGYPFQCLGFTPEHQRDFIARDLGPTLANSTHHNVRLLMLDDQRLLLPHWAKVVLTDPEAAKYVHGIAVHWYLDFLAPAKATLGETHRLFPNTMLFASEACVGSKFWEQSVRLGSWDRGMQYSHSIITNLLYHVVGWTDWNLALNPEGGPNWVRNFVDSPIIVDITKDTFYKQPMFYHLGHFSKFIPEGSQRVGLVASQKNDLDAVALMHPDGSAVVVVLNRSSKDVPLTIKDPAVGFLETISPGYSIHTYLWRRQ
The note with it: 1000 uM.

Assay [8] can be described thus: Inhibition of rice alpha-glucosidase assessed as production of D-glucose using maltose as substrate after 10 to 30 mins by spectrophotometry. Details: species or system Oryza sativa. The essentials: as §2
In a further assay the test system is Coffea. As to the kind of experiment: Inhibition of coffee beans alpha-galactosidase assessed as production of p-nitrophenol at 1000 uM by spectrophotometry. The essentials: as §1
A short description of assay [9]: Inhibition of rat intestinal cellobiase assessed as production of p-nitrophenol by spectrophotometry.
In another assay the test system is Oryza sativa. To be noted: 1000 uM.
A further assay concerns the target T5, Beta-galactosidase (Bos taurus, UniProt Q58D55).
T5 sequence (Q58D55 whole entry): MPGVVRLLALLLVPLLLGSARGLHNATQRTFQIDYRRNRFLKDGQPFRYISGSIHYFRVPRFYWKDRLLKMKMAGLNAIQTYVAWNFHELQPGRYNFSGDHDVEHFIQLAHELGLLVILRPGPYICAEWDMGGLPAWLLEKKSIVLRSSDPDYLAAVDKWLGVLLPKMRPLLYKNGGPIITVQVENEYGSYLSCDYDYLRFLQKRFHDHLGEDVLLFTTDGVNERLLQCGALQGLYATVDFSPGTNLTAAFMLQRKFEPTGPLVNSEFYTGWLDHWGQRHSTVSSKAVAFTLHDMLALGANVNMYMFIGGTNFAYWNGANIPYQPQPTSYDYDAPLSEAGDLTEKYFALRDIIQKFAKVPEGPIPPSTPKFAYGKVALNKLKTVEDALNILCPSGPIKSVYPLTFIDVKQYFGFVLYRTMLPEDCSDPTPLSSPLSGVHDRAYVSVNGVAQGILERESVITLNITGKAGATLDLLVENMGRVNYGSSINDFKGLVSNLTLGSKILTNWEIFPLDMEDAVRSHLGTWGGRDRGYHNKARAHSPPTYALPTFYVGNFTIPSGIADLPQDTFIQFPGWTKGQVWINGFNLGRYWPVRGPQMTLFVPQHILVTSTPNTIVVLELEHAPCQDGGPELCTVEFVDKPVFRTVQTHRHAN
As to the kind of experiment: Inhibition of bovine liver beta-galactosidase assessed as production of p-nitrophenol by spectrophotometry.

Assay [10] addresses T6, Tissue alpha-L-fucosidase (Bos taurus) (UniProt Q2KIM0).
T6 sequence (whole entry): T1 sequence (Q2KIM0 whole entry)
The note with it: 1000 uM.

The target in assay [11] is T3, Sucrase-isomaltase, intestinal. As to the kind of experiment: Inhibition of rat intestinal isomaltase assessed as production of p-nitrophenol at by spectrophotometry.
Assay [12] is described as follows: Inhibition of almond beta-glucosidase assessed as production of p-nitrophenol using p-nitrophenyl glycoside as substrate by spectrophotometry.
Assay [13] addresses Lactase/phlorizin hydrolase (Rattus norvegicus) (UniProt Q02401). The note with it: 1000 uM.
For the next assay, the species on record is Rattus norvegicus. As to the kind of experiment: Inhibition of rat intestinal cellobiase assessed as production of p-nitrophenol at 1000 uM by spectrophotometry.
Assay [14] can be described thus: Inhibition of rice alpha-glucosidase. Details: species or system Oryza sativa. The essentials: as §2
The nature of assay [15]: Inhibition of rat intestinal maltase. The essentials: as §2

T3 sequence (P23739 1-1013 limits assumed): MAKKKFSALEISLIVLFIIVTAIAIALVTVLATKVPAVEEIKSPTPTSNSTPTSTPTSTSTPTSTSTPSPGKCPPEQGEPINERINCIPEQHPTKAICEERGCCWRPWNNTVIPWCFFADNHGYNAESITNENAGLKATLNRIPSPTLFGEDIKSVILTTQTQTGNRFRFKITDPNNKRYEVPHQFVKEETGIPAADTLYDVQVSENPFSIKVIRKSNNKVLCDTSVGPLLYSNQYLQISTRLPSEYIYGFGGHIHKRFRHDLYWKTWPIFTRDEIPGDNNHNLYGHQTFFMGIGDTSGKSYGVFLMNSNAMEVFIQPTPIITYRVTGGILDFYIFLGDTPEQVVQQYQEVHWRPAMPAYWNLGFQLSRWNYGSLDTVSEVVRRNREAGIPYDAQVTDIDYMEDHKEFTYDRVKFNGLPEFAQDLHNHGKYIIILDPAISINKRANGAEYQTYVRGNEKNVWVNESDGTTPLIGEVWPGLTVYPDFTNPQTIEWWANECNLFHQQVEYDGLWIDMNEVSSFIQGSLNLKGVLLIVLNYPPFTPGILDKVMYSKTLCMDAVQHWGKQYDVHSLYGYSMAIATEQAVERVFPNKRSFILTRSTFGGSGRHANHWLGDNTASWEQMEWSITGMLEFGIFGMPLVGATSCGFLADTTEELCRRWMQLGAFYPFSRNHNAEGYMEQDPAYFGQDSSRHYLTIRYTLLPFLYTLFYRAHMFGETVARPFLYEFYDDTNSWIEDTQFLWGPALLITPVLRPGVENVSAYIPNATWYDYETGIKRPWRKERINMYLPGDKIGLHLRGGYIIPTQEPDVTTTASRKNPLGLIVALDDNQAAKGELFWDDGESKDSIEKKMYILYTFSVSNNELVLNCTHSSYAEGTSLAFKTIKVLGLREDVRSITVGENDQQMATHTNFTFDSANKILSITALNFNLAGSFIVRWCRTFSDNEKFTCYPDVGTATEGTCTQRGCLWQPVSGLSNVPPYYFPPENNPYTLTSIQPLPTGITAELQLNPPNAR
T3 sequence (P23739 1014-1841 limits assumed): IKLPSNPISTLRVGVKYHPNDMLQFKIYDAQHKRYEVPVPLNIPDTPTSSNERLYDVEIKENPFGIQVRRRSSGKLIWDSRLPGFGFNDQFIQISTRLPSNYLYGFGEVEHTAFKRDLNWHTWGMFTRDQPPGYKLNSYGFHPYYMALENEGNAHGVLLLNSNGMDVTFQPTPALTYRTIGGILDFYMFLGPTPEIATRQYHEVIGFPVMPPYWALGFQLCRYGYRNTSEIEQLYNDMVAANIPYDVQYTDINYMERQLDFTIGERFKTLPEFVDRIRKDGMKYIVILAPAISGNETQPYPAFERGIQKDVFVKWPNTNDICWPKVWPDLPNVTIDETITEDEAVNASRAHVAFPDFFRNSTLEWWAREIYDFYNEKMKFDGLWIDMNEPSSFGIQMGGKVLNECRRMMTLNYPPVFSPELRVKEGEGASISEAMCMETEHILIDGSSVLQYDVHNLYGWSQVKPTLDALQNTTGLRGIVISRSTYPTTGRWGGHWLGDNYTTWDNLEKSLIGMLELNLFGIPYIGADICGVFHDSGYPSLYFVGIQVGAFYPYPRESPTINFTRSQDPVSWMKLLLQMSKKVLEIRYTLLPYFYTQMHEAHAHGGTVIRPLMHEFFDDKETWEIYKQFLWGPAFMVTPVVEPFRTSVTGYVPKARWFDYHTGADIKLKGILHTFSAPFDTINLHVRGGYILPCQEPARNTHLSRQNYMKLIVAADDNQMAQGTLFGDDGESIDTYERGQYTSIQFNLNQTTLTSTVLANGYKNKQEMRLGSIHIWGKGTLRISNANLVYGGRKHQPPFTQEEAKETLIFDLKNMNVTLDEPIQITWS
Chain of Lactase/phlorizin hydrolase (Q02401 868-1928 limits assumed): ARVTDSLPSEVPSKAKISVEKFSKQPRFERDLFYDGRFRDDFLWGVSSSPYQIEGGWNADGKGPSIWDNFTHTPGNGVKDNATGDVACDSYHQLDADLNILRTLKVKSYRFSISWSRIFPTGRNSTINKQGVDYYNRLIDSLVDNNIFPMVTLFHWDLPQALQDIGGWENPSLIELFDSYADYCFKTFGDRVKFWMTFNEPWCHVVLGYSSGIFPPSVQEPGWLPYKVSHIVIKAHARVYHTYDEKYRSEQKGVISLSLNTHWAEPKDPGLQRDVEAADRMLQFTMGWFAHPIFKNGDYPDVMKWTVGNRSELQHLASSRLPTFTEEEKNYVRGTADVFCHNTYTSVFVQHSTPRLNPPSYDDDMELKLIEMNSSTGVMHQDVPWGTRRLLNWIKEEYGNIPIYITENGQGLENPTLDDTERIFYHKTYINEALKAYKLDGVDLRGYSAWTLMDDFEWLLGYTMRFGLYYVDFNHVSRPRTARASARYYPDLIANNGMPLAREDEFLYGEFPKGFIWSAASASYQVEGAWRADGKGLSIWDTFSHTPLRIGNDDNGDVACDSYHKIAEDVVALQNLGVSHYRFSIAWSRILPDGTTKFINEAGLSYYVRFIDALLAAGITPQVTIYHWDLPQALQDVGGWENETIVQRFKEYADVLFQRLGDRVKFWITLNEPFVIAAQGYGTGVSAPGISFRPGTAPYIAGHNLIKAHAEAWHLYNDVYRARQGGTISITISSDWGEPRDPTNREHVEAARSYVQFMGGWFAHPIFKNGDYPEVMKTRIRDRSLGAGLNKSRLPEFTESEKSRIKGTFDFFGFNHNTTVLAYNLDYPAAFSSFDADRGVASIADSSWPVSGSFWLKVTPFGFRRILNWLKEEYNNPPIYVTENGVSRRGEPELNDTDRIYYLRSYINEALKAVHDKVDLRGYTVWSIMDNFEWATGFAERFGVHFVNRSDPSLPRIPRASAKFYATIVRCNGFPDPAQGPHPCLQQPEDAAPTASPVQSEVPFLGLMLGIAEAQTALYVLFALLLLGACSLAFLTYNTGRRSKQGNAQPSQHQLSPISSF
Chain of Sucrase-isomaltase, intestinal (Rattus norvegicus) (P23739 1-1013 limits assumed): as the sequence (P23739 1-1013 limits assumed) above
Chain of Sucrase-isomaltase, intestinal (Rattus norvegicus) (P23739 1014-1841 limits assumed): as the sequence (P23739 1014-1841 limits assumed) above
Chain of Lactase/phlorizin hydrolase (Rattus norvegicus) (Q02401 868-1928 limits assumed): as the sequence (Q02401 868-1928 limits assumed) above

As for `OC[C@@H]1NCC[C@@H](O)[C@H]1O`, the inhibition (in assay [1]; in assay [4]; in the assay on Penicillium decumbens; with Helix pomatia; with Prunus dulcis; in the assay with Canavalia ensiformis) was less than 50% in each case. For the same molecule, the inhibition (in assay [7]; in the assay with Coffea) was less than 50% in each case. For the same molecule, the concentration for half-maximal inhibition (IC50) in assay [2] is 122 µM; in assay [3] it was 260 µM; in assay [5] it was 225 µM; in assay [6], 357 µM; in assay [8] it was 188 µM; in [9] it was 809 µM.

On to `OC[C@H]1CNC[C@@H](O)[C@@H]1O` [AFEGOSTAT], for which the concentration for half-maximal inhibition (IC50) is 0.12 µM in assay [2]; 531 µM in assay [5]; 653 µM in assay [6]; 3.6 µM at Beta-galactosidase; 290 µM in assay [11]; 0.98 µM in assay [12]. Besides, the IC50 in assay [9] came to 0.3 µM. Moreover, the inhibition (in the assay with Penicillium decumbens; in the assay on Helix pomatia; with Canavalia ensiformis; in the assay on Oryza sativa; in the assay with Coffea; in assay [10]) was less than 50% throughout.

On to `OC[C@H]1NCC[C@@H](O)[C@@H]1O` [FAGOMINE], for which the inhibition (in the assay with Penicillium decumbens; in the assay on Helix pomatia; with Prunus dulcis; in the assay on Canavalia ensiformis; in [13]; in the assay with Coffea) was less than 50% throughout. Moreover, the inhibition (in assay [10]; in the assay listed under Rattus norvegicus) was less than 50% each time. In addition, the IC50 is 34 µM in assay [5], 113 µM in [6], 320 µM in assay [8] and 37 µM in [11].

In the case of `OCC1(O)CNC[C@H]1O` (single isomer, unassigned), the results for the Ki in assay [14] and in assay [15] were 4 µM and 6 µM, respectively.
